Screening results as filed in PubChem.
MITF act: activators of MITF-driven TRPM1 promoter activity in SK-MEL-5 cells; SK-MEL-5 TRPM1-promoter luciferase, 24 h; % of positive control, neutral wells = 0; activation, % at 12.5 µM; actives 0.75% (n = 300,000); AID 588334;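 active = mean activation of at least 80% with every replicate also reaching 80%; inconclusive = mean reaches 80% but some replicate falls short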
Wnt act: activates Wnt/beta-catenin signaling in a reporter cell assay; activator, plate reader; actives 1.2% (n = 300,000); activation, % at 9.35 µM; AID 743398; in the data active = activation above about 30%, passing the limit was not always enough; inconclusive = no clear call, values can overlap the other calls
XiGFP reactiv: reactivates the inactive X chromosome in mouse fibroblasts; actives 0.055% (n = 360,000); AID 743238; XiGFP mouse fibroblasts, % GFP-positive cells imaging, 3 d; cells co-treated with 5-aza-dC sensitizer; scaled so ellipticine positive control = 100%; activation, % at 7.58 µM;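 active = mean normalized replicate activation at least 10% and every replicate at or above 10%; inconclusive = only one of the two criteria met; inactive = mean below 10% and not all replicates reach 10%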
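System: XiGFP fibroblasts, SV40-immortalized. Medium: DMEM plus 5-aza-dC sensitizer. Doses: single point. Timing: 3 d treatment, 15 min room-temperature fixation. Control set: ellipticine 6 µM.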
Vif inh: HIV Vif inhibition. actives 0.35% (n = 340,000). inhibition, % at 7.49 µM. AID 602346. HEK293T cells, Vif self-association by quenched fluorescence, imaging, 24 h; in the data active = inhibition above about 50%, passing the limit was not always enough; inconclusive = no clear call, values can overlap the other calls; inactive = below about 31%
esBAF inh: SWI/SNF esBAF complex inhibition. mouse ES cells, Bmi1-luciferase knock-in reporter, 24 h; 100% = twice the neutral-well signal. reporter increase, % at 12.5 µM. actives 2% (n = 350,000). AID 602393; in the data active = activation above about 40%; inconclusive = no clear call, values can overlap the other calls;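 also: a rise in the Bmi1 reporter signal indicates esBAF inhibition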
Numbers stand for hits; i = inactive; ? = inconclusive; nt = no result given. Rows were chosen to be rich in hits. Some 2.6% of all compounds tested hit in one or more screens of this group.

SMILES	MITF act	Wnt act	XiGFP reactiv	Vif inh	esBAF inh
Cc1ccc2c(c1)N(CC(=O)N1CCCCCC1)C(=O)C(C)O2 (centres undefined)	i	i	i	69.0	i
COc1ccc(OC(=O)Nc2ccccc2)cc1	?	nt	nt	i	i
COC(=O)c1ccc(-c2ccc(Cl)cc2)nc1C	92.6	nt	i	i	i
CC(=O)Nc1cc2c(cc1Cl)-c1ccccc1C2	i	i	i	i	51.8
Cn1cnc2c1c(=O)n(Cc1ccccc1)c(=O)n2C	nt	32	i	i	i
O=C(c1cn(-c2ccccc2)nc1-c1ccccc1)N1CCOCC1	i	i	nt	i	i
Cc1nnc(SCc2ccc(F)cc2Cl)s1	i	nt	nt	i	50
CCn1c(SCC(=O)Nc2cc(C)on2)nnc1-c1ccc(OC)cc1	i	i	i	50.1	nt
CCN(CC)C(=O)CSc1ncnc2sc(-c3ccccc3)cc12	nt	nt	nt	i	62.8
Cc1ccccc1-c1cnc(C(O)c2ccccc2)[nH]1 (centres undefined)	nt	i	i	i	49
Cc1ccc(S(=O)(=O)N(C)C[C@@H]2Oc3ccc(NC(=O)Cc4cn(C)c5ccccc45)cc3CC(=O)N([C@H](C)CO)C[C@H]2C)cc1	nt	nt	i	nt	i
COc1cccc(CNC(=O)Cn2cccc2C(=O)c2ccccc2C)c1	i	i	i	i	?
Cc1cc2c(cc1C)CN(c1ccccc1)C2	96	49	i	i	48
C[C@@H]1CCCCO[C@@H](CN(C)S(=O)(=O)c2ccc(Cl)cc2)[C@H](C)CN([C@@H](C)CO)C(=O)c2cc(NC(=O)CCC(F)(F)F)ccc2O1	nt	nt	i	nt	i
COC(=O)c1cc2c(s1)-c1ccc(OC)cc1CC2	i	67	i	i	nt
CS(=O)(=O)Nc1ccc2c(c1)[C@@H]1C[C@H](CC(=O)N3CCOCC3)O[C@@H](CO)[C@@H]1O2	nt	nt	i	nt	i
O=C(C[C@H]1CC[C@@H]2[C@H](COC[C@@H](O)CN2Cc2ccc(F)cc2)O1)NCc1ccccc1Cl	nt	nt	i	nt	i
O=S(=O)(CCc1nc2ccccc2s1)c1ccc(Cl)cc1	i	i	nt	i	i
O=C(Nc1ccc(Cl)cc1)OCc1ccccn1	nt	54	nt	i	77
COCC(=O)N1CC2(CCN(S(C)(=O)=O)CC2)c2c(n(C)c3cc(OC)ccc23)[C@H]1CO	nt	nt	i	nt	nt
OC(c1ccccc1)c1ncc(-c2ccc(Cl)cc2)[nH]1 (centres undefined)	nt	i	i	i	47
COC(=O)c1ccc(NC(=O)C2C3C=CC(O3)C2C(=O)O)cc1 (centres undefined)	i	nt	nt	i	57
CC(C)CN1C(=O)C(=O)N(CC(=O)c2ccc3c(c2)OCO3)C1=O	i	i	i	147	i
Cc1cccc(C)c1OCc1cc(C(=O)N2CCN(c3ccccn3)CC2)no1	i	i	i	i	i
CC(=O)N1CC2(C1)[C@H](c1ccccc1)[C@H](CO)N2Cc1cccc(Cl)c1	nt	nt	i	nt	nt
SMILES	MITF act	Wnt act	XiGFP reactiv	Vif inh	esBAF inh
O/N=C(\Cc1cscn1)c1ccc(O)cc1O	i	i	nt	i	49
COc1cccc(/C=C2/NC(=O)N(CC(=O)Nc3ccc(C)cc3)C2=O)c1OCc1cccc(C(=O)O)c1	i	i	i	i	i
O=S(=O)(/N=C(/Nc1nc2ccccc2s1)c1ccccc1)c1ccccc1	i	50	i	i	66
CSc1ccccc1OCc1cc(C(=O)N(C)Cc2ccc(C)o2)no1	98.8	i	i	i	75.0
C[C@@H]1CN([C@H](C)CO)C(=O)c2cc(NC(=O)c3ccncc3)ccc2O[C@@H](C)CCCCO[C@H]1CN(C)C(=O)c1ccncc1	nt	nt	i	nt	i
CCc1nonc1NC(=O)c1oc2cc(C)c(C)cc2c1C	86.3	i	i	i	i
CC(=O)Nc1ccc(NC(=O)c2sc3nc4n(c(=O)c3c2C)CCCCC4)cc1	i	i	i	i	nt
Cc1ccc(C(=O)Nc2nnc(COCCO)s2)cc1	nt	i	i	i	50
O=C(NCc1cc(F)ccc1F)C1CCC(=O)N(C2CCCCCC2)C1 (centres undefined)	i	i	i	i	48
COC(=O)c1ccc(CN2CC(=O)N3[C@@H](CO)[C@H](c4ccc(-c5ccccc5)cc4)[C@@H]3C2)cc1	nt	nt	i	nt	nt
Cc1c(NC(=O)C(C)OC(=O)c2sc3ccccc3c2Cl)c(=O)n(-c2ccccc2)n1C (centres undefined)	i	nt	i	107.8	i
CCCOc1ccc(OCCSc2nnc(N)s2)cc1	i	nt	nt	i	52.7
CC(C)C(=O)Nc1ccc2c(c1)C(=O)N(C)[C@H]1CC[C@H](CC(=O)NCC3CC3)O[C@@H]1CO2	nt	nt	i	nt	i
